Reference: ChEMBL document CHEMBL4834416, “The Discovery of Novel ACA Derivatives as Specific TRPM2 Inhibitors that Reduce Ischemic Injury Both In Vitro and In Vivo” (J Med Chem, 2021)
The source made the active and inactive calls. The calls are words filed in the database; no cut-off is given here.

Legend:
[1] = target: T1, Transient receptor potential cation channel subfamily M member 2 (Homo sapiens, UniProt O94759); assay: Inhibition of human TRPM2 expressed in HEK293T cells assessed as suppression of H2O2-induced calcium flux at 1 uM measured after 30 mins by Fluo-3/AM assay; assay type: cell-based
[2] = target: T1, Transient receptor potential cation channel subfamily M member 2; assay: Inhibition of human TRPM2 expressed in HEK293T cells assessed as suppression of H2O2-induced calcium flux at 0.3 uM measured after 30 mins by Fluo-3/AM assay; assay type: cell-based
[3] = target: T2, Transient receptor potential cation channel subfamily M member 8 (Homo sapiens, UniProt Q7Z2W7); assay: Inhibition of human TRPM8 expressed in HEK293T cells assessed as blocked of menthol-activated current by whole cell patch clamp electrophysiology relative to control; assay type: cell-based
In short: (§1)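 Whole-cell patch clamp was run at room temperature on HEK293T cells transiently cotransfected with human TRPM8 plus GFP, 24–48 h before recording. ECS was 145 NaCl, 5.6 KCl, 2 MgCl₂, 1.2 CaCl₂, 10 HEPES, pH 7.2. Current was activated with 1 mM menthol, and compound was perfused at least 60 s after it stabilized. Inhibition was calculated relative to stable agonist current minus residual current; n = 3–6.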
Target sequence in this assay (Q7Z2W7 whole entry, the tested form may be a part): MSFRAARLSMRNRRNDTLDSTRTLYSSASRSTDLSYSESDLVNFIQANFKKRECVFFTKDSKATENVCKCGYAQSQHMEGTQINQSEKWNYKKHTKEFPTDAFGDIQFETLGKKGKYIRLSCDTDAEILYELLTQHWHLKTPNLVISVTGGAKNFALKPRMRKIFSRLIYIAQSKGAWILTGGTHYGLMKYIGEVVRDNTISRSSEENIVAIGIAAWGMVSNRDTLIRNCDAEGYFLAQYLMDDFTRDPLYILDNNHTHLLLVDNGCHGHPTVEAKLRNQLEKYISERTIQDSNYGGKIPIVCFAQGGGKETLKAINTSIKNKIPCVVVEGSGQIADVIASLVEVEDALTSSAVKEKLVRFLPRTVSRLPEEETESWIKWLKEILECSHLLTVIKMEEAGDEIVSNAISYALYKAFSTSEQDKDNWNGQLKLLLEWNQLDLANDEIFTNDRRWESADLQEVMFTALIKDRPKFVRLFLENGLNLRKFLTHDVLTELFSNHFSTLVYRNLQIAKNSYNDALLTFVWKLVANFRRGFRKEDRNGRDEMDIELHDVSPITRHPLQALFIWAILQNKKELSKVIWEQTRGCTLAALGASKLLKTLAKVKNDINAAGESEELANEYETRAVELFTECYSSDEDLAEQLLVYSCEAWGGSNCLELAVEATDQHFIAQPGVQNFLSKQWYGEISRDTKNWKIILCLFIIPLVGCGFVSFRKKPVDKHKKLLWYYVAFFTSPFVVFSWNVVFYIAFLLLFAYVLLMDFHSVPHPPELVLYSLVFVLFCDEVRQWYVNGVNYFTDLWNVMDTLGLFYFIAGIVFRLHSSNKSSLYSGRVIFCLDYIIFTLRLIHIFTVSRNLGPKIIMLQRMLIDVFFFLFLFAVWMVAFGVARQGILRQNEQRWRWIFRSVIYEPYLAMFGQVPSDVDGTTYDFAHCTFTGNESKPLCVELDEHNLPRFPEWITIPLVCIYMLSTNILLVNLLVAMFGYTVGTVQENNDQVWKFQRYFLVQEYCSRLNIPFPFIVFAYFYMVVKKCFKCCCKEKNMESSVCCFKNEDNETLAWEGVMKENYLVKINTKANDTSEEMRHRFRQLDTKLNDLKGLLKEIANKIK

[4] = target: T1, Transient receptor potential cation channel subfamily M member 2; assay: Inhibition of human TRPM2 expressed in HEK293T cells assessed as blocked of ADPR-activated current by whole cell patch clamp electrophysiology; assay type: cell-based
[5] = target: T2, Transient receptor potential cation channel subfamily M member 8; assay: Inhibition of human TRPM8 expressed in HEK293T cells assessed as blocked of menthol-activated current at 10 uM by whole cell patch clamp electrophysiology relative to control; assay type: cell-based; in short: as §1
Target sequence in this assay (Q7Z2W7 whole entry, looked up, the tested form may be a part): as the sequence (Q7Z2W7 whole entry, the tested form may be a part) above

[6] = tested on: SH-SY5Y; assay: Cytotoxicity against human SH-SY5Y cells assessed as toxicity at 30 uM incubated for 24 hrs by CCK-8 assay; assay type: cell-based
In short: (§2)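 SH-SY5Y cells were seeded at 2 × 10⁴ per well and grown 12 h at 37 °C. They were then treated with compound (1–30 μM) under normoxic, normal-glucose conditions for 24 h. CCK-8 (10%) was added for 2 h at 37 °C and OD450 read. Viability was taken relative to untreated control after blank subtraction, with three replicate wells.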

[7] = target: Phospholipase A2 (Homo sapiens, UniProt P04054); assay: Inhibition of PLA2 (unknown origin) using soybean phosphatidylcholine as substrate at 10 uM preincubated for 30 mins followed incubated for 60 mins after substrate addition by microplate reader relative to control
In short: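 PLA2 (4 μg/L in PBS) was preincubated 30 min at 37 °C with inhibitor in 125 mM Tris. Substrate was then added for 60 min: soybean phosphatidylcholine with Tris, CaCl₂, sodium deoxycholate and 0.5% Triton X-100. Liberated free fatty acids were quantified colorimetrically at OD550. Results are % inhibition versus enzyme without inhibitor, n = 3.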

[8] = tested on: SH-SY5Y; assay: Neuroprotective activity against oxygen glucose deprivation/reperfusion-induced cell death in human SH-SY5Y cells assessed as cell viability at 3 uM […] by CCK8 assay relative to control; assay type: functional
[9] = tested on: Mus musculus; assay: Neuroprotective activity in mouse model of transient middle cerebral artery occlusion-induced cerebral ischemia-reperfusion injury assessed as reduction in infarct volume at 1 mg/kg, iv treated for 3 hrs after onset of reperfusion by TTC staining based assay (reference value: 52 +/- 1.7%); assay type: functional; set-up: scale not given: the % may be the effect or the level left
[10] = tested on: Mus musculus; assay: Neuroprotective activity in mouse model of transient middle cerebral artery occlusion-induced cerebral ischemia-reperfusion injury assessed as reduction neurological score at 3 mg/kg, iv treated for 3 hrs after onset of reperfusion by TTC staining based assay (reference value: 2.4 +/- 0.5); assay type: functional
[11] = tested on: SH-SY5Y; assay: Cytotoxicity against human SH-SY5Y cells assessed as cell viability under normoxic/normal sugar condition at 10 to 30 uM by CCK-8 assay; assay type: cell-based; conditions: dose 10-30 µM; in short: as §2
[12] = tested on: Mus musculus; assay: Neuroprotective activity in mouse model of transient middle cerebral artery occlusion-induced cerebral ischemia-reperfusion injury assessed as reduction neurological score at 0.3 mg/kg, iv treated for 3 hrs after onset of reperfusion by TTC staining based assay relative to control; assay type: functional, organism-based
[13] = tested on: Mus musculus; assay: Neuroprotective activity in mouse model of transient middle cerebral artery occlusion-induced cerebral ischemia-reperfusion injury assessed as reduction in infarct volume at 0.3 mg/kg, iv treated for 3 hrs after onset of reperfusion by TTC staining based assay (reference value: 52 +/- 1.7%); assay type: functional; set-up: scale not given: the % may be the effect or the level left
[14] = tested on: Mus musculus; assay: Neuroprotective activity in mouse model of transient middle cerebral artery occlusion-induced cerebral ischemia-reperfusion injury assessed as reduction neurological score at 1 mg/kg, iv treated for 3 hrs after onset of reperfusion by TTC staining based assay relative to control; assay type: functional, organism-based
[15] = tested on: Mus musculus; assay: Neuroprotective activity in mouse model of transient middle cerebral artery occlusion-induced cerebral ischemia-reperfusion injury assessed as reduction in infarct volume at 3 mg/kg, iv treated for 3 hrs after onset of reperfusion by TTC staining based assay (reference value: 57.6 +/- 4.9%); assay type: functional; set-up: scale not given: the % may be the effect or the level left

Phospholipase A2, sequence (P04054 23-148 limits assumed): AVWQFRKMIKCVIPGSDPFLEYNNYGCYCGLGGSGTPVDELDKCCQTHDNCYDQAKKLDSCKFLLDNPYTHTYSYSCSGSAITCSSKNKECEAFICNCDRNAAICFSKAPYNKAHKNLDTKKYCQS
T1 sequence (O94759 whole entry): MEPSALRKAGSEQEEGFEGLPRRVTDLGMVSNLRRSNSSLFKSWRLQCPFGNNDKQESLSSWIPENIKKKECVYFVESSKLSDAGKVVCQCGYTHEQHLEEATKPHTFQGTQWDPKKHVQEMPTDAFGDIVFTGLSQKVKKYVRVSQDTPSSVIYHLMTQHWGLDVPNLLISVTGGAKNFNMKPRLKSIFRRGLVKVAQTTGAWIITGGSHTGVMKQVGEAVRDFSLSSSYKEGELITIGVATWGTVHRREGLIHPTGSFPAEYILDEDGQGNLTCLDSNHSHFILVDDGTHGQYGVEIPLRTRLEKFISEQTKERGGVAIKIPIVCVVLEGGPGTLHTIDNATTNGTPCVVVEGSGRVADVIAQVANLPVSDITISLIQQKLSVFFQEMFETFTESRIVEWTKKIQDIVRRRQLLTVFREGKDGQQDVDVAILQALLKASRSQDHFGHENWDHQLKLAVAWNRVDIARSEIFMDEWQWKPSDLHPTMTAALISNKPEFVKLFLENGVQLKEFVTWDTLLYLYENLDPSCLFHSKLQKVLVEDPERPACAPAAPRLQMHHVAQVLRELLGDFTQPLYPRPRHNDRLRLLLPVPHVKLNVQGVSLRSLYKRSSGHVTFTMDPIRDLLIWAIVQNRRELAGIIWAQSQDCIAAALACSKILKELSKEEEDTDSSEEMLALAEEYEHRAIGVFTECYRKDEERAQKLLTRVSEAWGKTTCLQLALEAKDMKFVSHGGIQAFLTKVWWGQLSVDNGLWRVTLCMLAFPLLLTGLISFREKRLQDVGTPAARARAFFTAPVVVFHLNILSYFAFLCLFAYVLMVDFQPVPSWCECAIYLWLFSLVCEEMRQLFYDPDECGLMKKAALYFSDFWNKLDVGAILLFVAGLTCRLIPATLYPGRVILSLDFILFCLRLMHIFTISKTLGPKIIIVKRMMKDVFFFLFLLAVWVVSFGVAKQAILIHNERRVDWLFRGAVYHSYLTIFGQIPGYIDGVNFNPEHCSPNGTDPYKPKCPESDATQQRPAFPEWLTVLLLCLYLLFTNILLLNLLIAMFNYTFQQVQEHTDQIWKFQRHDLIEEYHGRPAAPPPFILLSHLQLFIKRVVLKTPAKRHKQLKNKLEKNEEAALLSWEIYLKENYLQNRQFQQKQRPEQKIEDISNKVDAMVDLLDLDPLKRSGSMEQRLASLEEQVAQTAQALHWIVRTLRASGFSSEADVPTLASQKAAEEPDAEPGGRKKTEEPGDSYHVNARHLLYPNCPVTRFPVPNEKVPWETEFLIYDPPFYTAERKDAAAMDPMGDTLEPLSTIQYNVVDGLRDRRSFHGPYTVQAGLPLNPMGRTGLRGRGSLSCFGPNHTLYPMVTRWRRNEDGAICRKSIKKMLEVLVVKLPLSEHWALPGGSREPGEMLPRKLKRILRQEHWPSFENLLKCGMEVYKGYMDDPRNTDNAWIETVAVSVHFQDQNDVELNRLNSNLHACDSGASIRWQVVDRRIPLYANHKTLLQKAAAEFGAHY

SMILES	inhibition [1]	further results
CCCCCc1ccc(/C=C/C(=O)Nc2ccc(C(=O)O)cc2)cc1	< 45%	–
CCCCCc1ccc(/C=C/C(=O)Nc2c(C)cc(Cl)cc2C(=O)O)cc1	< 45%	–
CC(C)c1ccc(-c2ccc(/C=C/C(=O)Nc3ccccc3C(=O)O)cc2)cc1	> 45%	–
CCCc1ccc(/C=C/C(=O)Nc2ccccc2C(=O)O)cc1	< 45%	inhibition [2]: inactive
CCCCCc1ccc(NC(=O)c2ccccc2C(=O)O)cc1	> 45%	–
CCCCCc1ccc(/C=C/C(=O)Nc2cccc(C(=O)O)c2)cc1	> 45%	–
COc1ccccc1-c1ccc(/C=C/C(=O)Nc2ccccc2C(=O)O)cc1	> 45%	–
CC(C)c1ccc(/C=C/C(=O)Nc2ccccc2C(=O)O)cc1	< 45%	inhibition [2]: inactive
O=C1CCN(C(=O)/C=C/c2ccc(-c3ccccc3)cc2)c2ccccc21	< 45%	–
O=C(/C=C/c1ccc(N2CCOCC2)cc1)Nc1ccccc1C(=O)O	< 45%	inhibition [2]: inactive
Cc1ccc(C(=O)O)c(NC(=O)/C=C/c2ccc(-c3cccc([N+](=O)[O-])c3)cc2)c1	> 45%	–
CC(C)NC(=O)c1ccc(/C=C/C(=O)Nc2ccccc2C(=O)O)cc1	< 45%	inhibition [2]: inactive
CCCCCc1ccc(C(=O)Nc2ccccc2C(=O)O)cc1	> 45%	–
COc1cccc(NC(=O)/C=C/c2ccc(Cl)cc2)c1	–	IC50 [3]: > 10 µM
CCOc1ccc(/C=C/C(=O)Nc2ccccc2C(=O)O)cc1	< 45%	inhibition [2]: inactive
Clc1ccccc1C(c1ccccc1)(c1ccccc1)n1ccnc1 [CLOTRIMAZOLE]	–	IC50 [4]: 3 µM
CCCCCc1ccc(/C=C/c2ccccc2C(=O)O)cc1	< 45%	–
O=C(/C=C/c1ccc(-c2ccccc2C(F)(F)F)cc1)Nc1ccccc1C(=O)O	> 45%	–
CCCCCc1ccc(/C=C/C(=O)Nc2ccc(Br)cc2C(=O)O)cc1	> 45%	–
O=C(/C=C/c1ccc(-c2ccccc2)cc1)N1C(=O)c2ccccc21	< 45%	–
O=C(/C=C/c1ccc(-c2ccccc2)cc1)Nc1ccc(F)cc1C(=O)O	> 45%	–

SMILES	inhibition [1]	further results
Cc1ccc(-c2ccc(/C=C/C(=O)Nc3ccccc3C(=O)O)cc2)cc1	> 45%	–
O=C1CCCN(C(=O)/C=C/c2ccc(-c3ccccc3)cc2)c2ccccc21	< 45%	–
CCCCCc1ccc(/C=C/C(=O)Nc2c(Cl)cccc2C(=O)O)cc1	< 45%	–
O=C(/C=C/c1ccccc1)Nc1ccccc1C(=O)O	< 45%	inhibition [2]: inactive
CCOC(=O)Cn1nc(-c2ccc(C(F)(F)F)cc2)c2c1CCCCC2	–	IC50 [4]: 0.013 µM
Cc1ccccc1-c1ccc(/C=C/C(=O)Nc2ccccc2C(=O)O)cc1	> 45%	–
O=C(/C=C/c1ccc(-c2cccc(Cl)c2)cc1)Nc1ccccc1C(=O)O	> 45%	–
CC(C)(C)c1ccc(/C=C/C(=O)Nc2ccccc2C(=O)O)cc1	< 45%	inhibition [2]: inactive
O=C(/C=C/c1ccc(-c2ccccc2)cc1)Nc1ccccc1C(=O)O	> 45%	IC50 [4]: 2.56 µM
O=C(/C=C/c1ccc(-c2ccccc2)cc1)Nc1ccc(Br)cc1C(=O)O	> 45%	inhibition [5]: 93.3%; Activity [6]: < 10%; inhibition [7]: inactive; Activity [8]: Active; IC50 [4]: 0.41 µM
O=C(/C=C/c1ccc(Cl)cc1)Nc1ccccc1C(=O)O	< 45%	inhibition [2]: inactive
COc1cccc(-c2ccc(/C=C/C(=O)Nc3ccccc3C(=O)O)cc2)c1	> 45%	–
Cc1ccc(/C=C/C(=O)Nc2ccccc2C(=O)O)cc1	< 45%	inhibition [2]: inactive
Cc1cc(-c2ccccc2)ccc1/C=C/C(=O)Nc1ccccc1C(=O)O	> 45%	–
Cc1cc(/C=C/C(=O)Nc2ccccc2C(=O)O)ccc1-c1ccccc1	> 45%	–
O=C(/C=C/c1ccc(-c2cccc(F)c2)cc1)Nc1ccccc1C(=O)O	> 45%	Activity [6]: < 23.7%; IC50 [4]: 0.83 µM
CCc1ccc(-c2ccc(/C=C/C(=O)Nc3ccccc3C(=O)O)cc2)cc1	> 45%	–
COc1ccc(-c2ccc(/C=C/C(=O)Nc3ccccc3C(=O)O)cc2)cc1	> 45%	–
O=C(/C=C/c1ccc(-c2ccc(C(F)(F)F)cc2)cc1)Nc1ccccc1C(=O)O	> 45%	–
O=C(/C=C/c1ccc(N2CCCCC2)cc1)Nc1ccccc1C(=O)O	< 45%	inhibition [2]: inactive
O=C(/C=C/c1ccc(-c2ccc(F)cc2)cc1)Nc1ccccc1C(=O)O	< 45%	–

SMILES	inhibition [1]	further results
O=C(/C=C/c1ccc(-c2cccc([N+](=O)[O-])c2)cc1)Nc1ccc(Br)cc1C(=O)O	> 45%	–
CCCCCc1ccc(/C=C/C(=O)Nc2c(C)cccc2C(=O)O)cc1	< 45%	–
CCCCCc1ccc(/C=C/C(=O)Nc2c(C(=O)O)ccc(C)c2C)cc1	< 45%	–
CCCCCc1ccc(/C=C/C(=O)Nc2ccc(C)cc2C(=O)O)cc1	> 45%	inhibition [5]: 85.6%; Activity [6]: < 10%; inhibition [7]: inactive; Activity [8]: Active; IC50 [4]: 0.987 µM
CC1=NN(c2ccccc2)C(=O)C1 [EDARAVONE]	–	Activity [9]: 43.9%; Activity [10]: 1.6; Activity [11]: Non-Toxic; Activity [12]: inactive; Activity [13]: 46.2%; viability at 3 µM ([8]; read-out: Activity): 81.2%; Activity [14]: inactive; Activity [15]: 39%
CC(C)(C)c1ccc(-c2ccc(/C=C/C(=O)Nc3ccccc3C(=O)O)cc2)cc1	> 45%	–
O=C(/C=C/c1ccc(-c2cccc([N+](=O)[O-])c2)cc1)Nc1ccccc1C(=O)O	> 45%	inhibition [5]: 14.6%; Activity [6]: < 10%; Activity [11]: Non-Toxic; inhibition [7]: 24.6%; Activity [8]: Active; IC50 [4]: 0.398 µM
Cc1cccc(-c2ccc(/C=C/C(=O)Nc3ccccc3C(=O)O)cc2)c1	> 45%	–
O=C(/C=C/c1ccc(-c2ccccc2)cc1)Nc1ccc(Cl)cc1C(=O)O	> 45%	–
O=C(/C=C/c1ccc(-c2cccnc2)cc1)Nc1ccccc1C(=O)O	< 45%	inhibition [2]: inactive
CCc1ccc(/C=C/C(=O)Nc2ccccc2C(=O)O)cc1	< 45%	inhibition [2]: inactive
O=C(/C=C/c1ccc(-c2ccccc2)cc1)Nc1cc(Cl)ccc1C(=O)O	> 45%	–
O=C(/C=C/c1ccc(-c2cccc(Br)c2)cc1)Nc1ccccc1C(=O)O	> 45%	–
CCCCCc1ccc(/C=C/C(=O)c2ccccc2C(=O)O)cc1	> 45%	–
CCCCCc1ccc(/C=C/C(=O)Nc2cc(C)ccc2C(=O)O)cc1	> 45%	inhibition [5]: 88.1%; Activity [6]: < 10%; Activity [11]: Non-Toxic; inhibition [7]: inactive; Activity [8]: Active; IC50 [4]: 0.467 µM
CCCCCc1ccc(/C=C/C(=O)Nc2cc(F)c(F)cc2C(=O)O)cc1	> 45%	–
CCCCCc1ccc(/C=C/C(=O)Nc2cc(Cl)ccc2C(=O)O)cc1	> 45%	–
Clc1ccc(COC(Cn2ccnc2)c2ccc(Cl)cc2Cl)cc1 (configuration not stated) [ECONAZOLE]	–	IC50 [4]: 3 µM
CCCCCc1ccc(/C=C/C(=O)N2CCC(=O)c3ccccc32)cc1	< 45%	–
O=C(/C=C/c1ccc(-c2ccccc2F)cc1)Nc1ccccc1C(=O)O	> 45%	–
CCCCCc1ccc(/C=C/C(=O)N2CCCC(=O)c3ccccc32)cc1	< 45%	–
